In ChEMBL document CHEMBL2434871, “Discovery of a potent dual EGFR/HER-2 inhibitor L-2 (selatinib) for the treatment of cancer” (Eur J Med Chem, 2013):

Assays:
[1] = test system: Mus musculus; assay: Toxicity in BALB/c athymic mouse xenografted with human SKOV3 cells assessed as death at 200 mg/kg, po qd after 4 days; type: organism-based, SK-OV-3; design: dose 200 mg/kg, route oral; conditions: in vivo, 96 h
Method in brief: (§1)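 Female BALB/c athymic mice, 4-6 weeks old and pathogen-free, were housed under sterile conditions. NCI-N87 or SK-OV-3 cells (2 × 10⁶) were implanted s.c. in the right flank. At tumor volumes of 100-300 mm³, mice were randomized to vehicle control (n = 10) or treatment (n = 6). Treatment was the tosylate salt at 200 mg/kg by oral gavage once daily. Mice were monitored for clinical signs, body weight and death.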

[2] = test system: Mus musculus; assay: Toxicity in BALB/c athymic mouse xenografted with human NCI-N87 cells assessed as death at 200 mg/kg, po qd after 4 days; type: organism-based; design: dose 200 mg/kg, route oral; conditions: in vivo, 96 h; method in brief: as §1
[3] = test system: Mus musculus; assay: Toxicity in BALB/c athymic mouse xenografted with human SKOV3 cells assessed as hematuria at 200 mg/kg, po qd after 4 days; type: organism-based, SK-OV-3; design: dose 200 mg/kg, route oral; conditions: in vivo, 96 h
[4] = test system: Mus musculus; assay: Toxicity in BALB/c athymic mouse xenografted with human NCI-N87 cells assessed as hematuria at 200 mg/kg, po qd after 4 days; type: organism-based; design: dose 200 mg/kg, route oral; conditions: in vivo, 96 h
[5] = test system: Mus musculus; assay: Toxicity in BALB/c athymic mouse xenografted with human SKOV3 cells assessed as weight loss at 200 mg/kg, po qd after 4 days; type: organism-based, SK-OV-3; design: dose 200 mg/kg, route oral; conditions: in vivo, 96 h
[6] = test system: Mus musculus; assay: Toxicity in BALB/c athymic mouse xenografted with human NCI-N87 cells assessed as weight loss at 200 mg/kg, po qd after 4 days; type: organism-based; design: dose 200 mg/kg, route oral; conditions: in vivo, 96 h
[7] = test system: Mus musculus; assay: Toxicity in BALB/c athymic mouse xenografted with human SKOV3 cells assessed as scruffy skin at 200 mg/kg, po qd; type: organism-based, SK-OV-3; design: dose 200 mg/kg, route oral; conditions: in vivo
[8] = test system: Mus musculus; assay: Toxicity in BALB/c athymic mouse xenografted with human NCI-N87 cells assessed as scruffy skin at 200 mg/kg, po qd; type: organism-based; design: dose 200 mg/kg, route oral; conditions: in vivo
[9] = test system: Mus musculus; assay: Toxicity in BALB/c athymic mouse xenografted with human SKOV3 cells assessed as diarrhea at 200 mg/kg, po qd; type: organism-based, SK-OV-3; design: dose 200 mg/kg, route oral; conditions: in vivo
[10] = test system: Mus musculus; assay: Toxicity in BALB/c athymic mouse xenografted with human NCI-N87 cells assessed as diarrhea at 200 mg/kg, po qd; type: organism-based; design: dose 200 mg/kg, route oral; conditions: in vivo
[11] = test system: Mus musculus; assay: Toxicity in BALB/c athymic mouse xenografted with human SKOV3 cells assessed as lethargic condition at 200 mg/kg, po qd; type: organism-based, SK-OV-3; design: dose 200 mg/kg, route oral; conditions: in vivo
[12] = test system: Mus musculus; assay: Toxicity in BALB/c athymic mouse xenografted with human NCI-N87 cells assessed as lethargic condition at 200 mg/kg, po qd; type: organism-based; design: dose 200 mg/kg, route oral; conditions: in vivo
[13] = test system: BT-474; assay: Cytotoxicity against human BT474 cells after 72 hrs by SRB assay; type: functional, cell-based; conditions: BT-474, 72 h
[14] = test system: NCI-N87; assay: Cytotoxicity against human NCI-N87 cells after 72 hrs by SRB assay; type: functional, cell-based; conditions: NCI-N87, 72 h
[15] = molecular target: Receptor tyrosine-protein kinase erbB-2 (Homo sapiens, UniProt P04626); assay: Inhibition of HER-2 (unknown origin) using poly-(Glu4-Tyr) as substrate after 1 hr by ELISA-based spectrophotometry
Sequence of Receptor tyrosine-protein kinase erbB-2 (P04626 whole entry): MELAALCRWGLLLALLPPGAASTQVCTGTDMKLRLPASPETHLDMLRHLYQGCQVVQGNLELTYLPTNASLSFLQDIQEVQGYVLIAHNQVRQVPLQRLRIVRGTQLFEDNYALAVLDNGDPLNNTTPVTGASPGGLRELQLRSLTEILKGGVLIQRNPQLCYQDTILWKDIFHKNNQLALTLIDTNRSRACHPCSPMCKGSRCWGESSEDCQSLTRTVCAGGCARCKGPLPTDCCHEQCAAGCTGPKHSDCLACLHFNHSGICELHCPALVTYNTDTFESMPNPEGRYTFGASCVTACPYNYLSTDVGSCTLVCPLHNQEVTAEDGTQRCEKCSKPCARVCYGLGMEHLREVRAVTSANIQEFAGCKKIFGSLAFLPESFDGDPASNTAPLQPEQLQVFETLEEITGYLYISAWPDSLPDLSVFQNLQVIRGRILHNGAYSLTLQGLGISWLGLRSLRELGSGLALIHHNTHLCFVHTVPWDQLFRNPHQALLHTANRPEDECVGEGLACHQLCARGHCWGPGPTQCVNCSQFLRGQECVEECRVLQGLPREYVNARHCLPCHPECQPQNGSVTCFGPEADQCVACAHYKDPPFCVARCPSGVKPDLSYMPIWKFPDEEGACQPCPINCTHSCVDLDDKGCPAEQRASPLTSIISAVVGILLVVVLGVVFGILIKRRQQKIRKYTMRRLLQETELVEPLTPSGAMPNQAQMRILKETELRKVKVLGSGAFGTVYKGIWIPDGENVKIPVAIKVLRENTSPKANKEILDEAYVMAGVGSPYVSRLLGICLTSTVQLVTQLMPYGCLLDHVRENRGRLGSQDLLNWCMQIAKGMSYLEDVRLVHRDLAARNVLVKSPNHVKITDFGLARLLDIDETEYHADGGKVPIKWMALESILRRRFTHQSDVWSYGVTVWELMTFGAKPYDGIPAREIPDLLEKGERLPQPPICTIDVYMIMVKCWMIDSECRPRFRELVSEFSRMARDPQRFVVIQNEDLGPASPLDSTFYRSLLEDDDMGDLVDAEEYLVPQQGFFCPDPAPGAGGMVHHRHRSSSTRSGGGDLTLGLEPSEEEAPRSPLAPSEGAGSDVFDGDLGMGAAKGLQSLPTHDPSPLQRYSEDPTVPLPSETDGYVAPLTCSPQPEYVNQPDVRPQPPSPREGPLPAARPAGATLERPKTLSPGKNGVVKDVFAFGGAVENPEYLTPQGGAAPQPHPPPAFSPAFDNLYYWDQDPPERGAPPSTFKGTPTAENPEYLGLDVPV
Method in brief: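 ELISA on plates pre-coated with poly(Glu,Tyr 4:1) substrate. Serially diluted compounds plus ATP were added in 50 mM HEPES pH 7.4 containing 20 mM MgCl₂, 0.2 mM MnCl₂, 0.1 mM Na₃VO₄ and 1 mM DTT. Phosphotyrosine was detected with anti-phosphotyrosine antibody PY99 (1:500), then HRP anti-mouse IgG, then o-phenylenediamine/H₂O₂ at pH 5.5.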

[16] = molecular target: Epidermal growth factor receptor (Homo sapiens, UniProt P00533); assay: Inhibition of EGFR (unknown origin) using poly-(Glu4-Tyr) as substrate after 1 hr by ELISA-based spectrophotometry
Sequence of Epidermal growth factor receptor (P00533 whole entry): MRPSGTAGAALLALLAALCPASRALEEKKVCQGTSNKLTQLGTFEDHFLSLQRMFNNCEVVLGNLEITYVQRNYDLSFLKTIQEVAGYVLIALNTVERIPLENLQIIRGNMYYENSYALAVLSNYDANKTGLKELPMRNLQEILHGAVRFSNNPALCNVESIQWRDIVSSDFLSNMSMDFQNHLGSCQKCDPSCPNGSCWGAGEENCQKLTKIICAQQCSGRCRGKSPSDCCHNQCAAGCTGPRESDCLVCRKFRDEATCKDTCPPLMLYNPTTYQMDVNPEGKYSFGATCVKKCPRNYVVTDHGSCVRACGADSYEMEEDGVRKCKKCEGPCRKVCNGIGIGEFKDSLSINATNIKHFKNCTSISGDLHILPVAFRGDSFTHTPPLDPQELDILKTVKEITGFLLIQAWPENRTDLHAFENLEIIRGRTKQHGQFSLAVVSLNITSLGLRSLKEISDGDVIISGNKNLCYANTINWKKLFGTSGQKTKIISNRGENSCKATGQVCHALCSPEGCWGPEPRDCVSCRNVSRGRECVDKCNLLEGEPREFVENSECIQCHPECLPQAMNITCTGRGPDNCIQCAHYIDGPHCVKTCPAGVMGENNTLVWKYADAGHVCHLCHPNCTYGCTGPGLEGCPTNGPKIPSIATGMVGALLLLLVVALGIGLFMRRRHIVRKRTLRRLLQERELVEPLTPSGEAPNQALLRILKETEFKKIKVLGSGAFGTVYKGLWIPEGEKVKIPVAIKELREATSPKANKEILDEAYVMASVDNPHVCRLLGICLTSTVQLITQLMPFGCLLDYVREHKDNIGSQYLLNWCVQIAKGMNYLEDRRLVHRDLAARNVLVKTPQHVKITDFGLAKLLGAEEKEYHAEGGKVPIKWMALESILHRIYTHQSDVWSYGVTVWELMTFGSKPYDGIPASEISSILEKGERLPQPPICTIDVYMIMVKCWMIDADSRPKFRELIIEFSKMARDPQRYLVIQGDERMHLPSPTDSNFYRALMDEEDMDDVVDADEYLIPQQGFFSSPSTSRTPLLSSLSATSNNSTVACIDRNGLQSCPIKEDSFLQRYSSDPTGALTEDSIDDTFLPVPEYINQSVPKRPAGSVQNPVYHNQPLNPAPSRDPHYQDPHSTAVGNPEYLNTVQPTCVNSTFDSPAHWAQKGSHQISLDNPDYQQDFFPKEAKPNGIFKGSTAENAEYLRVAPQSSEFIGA

[17] = test system: NCI-N87; assay: Antitumor activity against human NCI-N87 cells xenografted in BALB/c athymic mouse assessed as tumor regression at 200 mg/kg, po qd after 28 days relative to vehicle-treated control; type: functional; conditions: NCI-N87, 672 h, read-out: TGI
Method in brief: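 Female BALB/c athymic mice, 4–6 weeks old, received 2 × 10⁶ NCI-N87 or SK-OV-3 cells s.c. in the right flank. At a tumor volume of 100–300 mm³ they were randomized (control n = 10, treated n = 6). Tosylate salt was given at 200 mg/kg qd by oral gavage, and controls received vehicle. Tumor volume was taken as length × width²/2 by caliper. Inhibition = (1 − T/C) × 100% on mean relative tumor volume (RTV). Two-tailed t test.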

[18] = test system: Mus musculus; assay: Toxicity in BALB/c athymic mouse xenografted with human SKOV3 cells assessed as bloody stool at 200 mg/kg, po qd after 4 days; type: organism-based, SK-OV-3; design: dose 200 mg/kg, route oral; conditions: in vivo, 96 h
[19] = test system: Mus musculus; assay: Toxicity in BALB/c athymic mouse xenografted with human NCI-N87 cells assessed as bloody stool at 200 mg/kg, po qd after 4 days; type: organism-based; design: dose 200 mg/kg, route oral; conditions: in vivo, 96 h
[20] = Aqueous solubility of the compound at 25 degC by shake-flask method; type: physicochemical; conditions: unbuffered water
[21] = test system: SK-OV-3; assay: Antitumor activity against human SKOV3 cells xenografted in BALB/c athymic mouse assessed as tumor regression at 200 mg/kg, po qd after 21 days relative to vehicle-treated control; conditions: SK-OV-3, po, 504 h, read-out: TGI
[22] = test system: Rattus norvegicus; assay: Elimination half life in Wistar rat at 100 mg/kg, po assessed as lapatinib; type: ADME, organism-based; design: dose 100 mg/kg, route oral; conditions: in vivo
Method in brief: (§2)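 Male Wistar rats (220 ± 10 g), n = 4 per group, given the tosylate salt orally by gavage at 100 mg/kg, suspended in 0.5% sodium carboxymethylcellulose. Blood was sampled at 0.25 to 24 h. Parent compound and the lapatinib metabolite were extracted by C18 solid-phase extraction and analysed by LC/MSn.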

[23] = Elimination half life in Wistar rat at 100 mg/kg, po; type: ADME, organism-based; design: dose 100 mg/kg, route oral; conditions: in vivo, read-out: beta t1/2 (converted); method in brief: as §2
[24] = test system: Rattus norvegicus; assay: Mean residence time in Wistar rat at 100 mg/kg, po assessed as lapatinib; type: ADME, organism-based; design: dose 100 mg/kg, route oral; conditions: in vivo; method in brief: as §2
[25] = Mean residence time in Wistar rat at 100 mg/kg, po; type: ADME, organism-based; design: dose 100 mg/kg, route oral; conditions: in vivo; method in brief: as §2
[26] = test system: Rattus norvegicus; assay: AUC (0 to infinity) in Wistar rat at 100 mg/kg, po assessed as lapatinib; type: ADME, organism-based, Plasma; design: time infinity, dose 100 mg/kg, route oral; conditions: in vivo; method in brief: as §2
[27] = AUC (0 to infinity) in Wistar rat at 100 mg/kg, po; type: ADME, organism-based; design: time infinity, dose 100 mg/kg, route oral; conditions: plasma; method in brief: as §2
[28] = test system: Rattus norvegicus; assay: AUC (0 to t) in Wistar rat at 100 mg/kg, po assessed as lapatinib; type: ADME, organism-based, Plasma; design: dose 100 mg/kg, route oral; conditions: in vivo; method in brief: as §2
[29] = AUC (0 to t) in Wistar rat at 100 mg/kg, po; type: ADME, organism-based; design: dose 100 mg/kg, route oral; conditions: plasma; method in brief: as §2
[30] = test system: Rattus norvegicus; assay: Cmax in Wistar rat at 100 mg/kg, po assessed as lapatinib; type: ADME, organism-based; design: dose 100 mg/kg, route oral; conditions: in vivo; method in brief: as §2
[31] = Cmax in Wistar rat at 100 mg/kg, po; type: ADME, organism-based; design: dose 100 mg/kg, route oral; conditions: in vivo; method in brief: as §2
[32] = test system: Rattus norvegicus; assay: Tmax in Wistar rat at 100 mg/kg, po assessed as lapatinib; type: ADME, organism-based; design: dose 100 mg/kg, route oral; conditions: in vivo; method in brief: as §2
[33] = Tmax in Wistar rat at 100 mg/kg, po; type: ADME, organism-based; design: dose 100 mg/kg, route oral; conditions: in vivo; method in brief: as §2

Row | Structure (SMILES) | Activity [3] | Activity [4] | Activity [5] | Activity [6] | IC50 [13] | IC50 [14] | IC50 [15] | IC50 [16] | inhibition in vivo at 200 mg/kg [17] | Activity [18] | Activity [19] | solubility [20] | inhibition in vivo at 200 mg/kg [21] | other results
1 | Cc1ccc(S(=O)(=O)O)cc1.Fc1cccc(COc2ccc(Nc3ncnc4ccc(-c5ccc(CN6CCNCC6)o5)cc34)cc2Cl)c1 | Toxic | Toxic | Toxic | Toxic | 41.9 nM | 29.2 nM | 12.3 nM | – | – | – | – | – | – | Activity [1]: Toxic; Activity [2]: Toxic; Activity [7]: Toxic; Activity [8]: Toxic; Activity [9]: Toxic; Activity [10]: Toxic; Activity [11]: Toxic; Activity [12]: Toxic
2 | CS(=O)(=O)N1CCN(Cc2ccc(-c3ccc4ncnc(Nc5ccc(OCc6cccc(F)c6)c(Cl)c5)c4c3)o2)CC1 | – | – | – | – | – | – | 19.8 nM | 59.9 nM | – | – | – | – | – | –
3 | Cc1ccc(S(=O)(=O)O)cc1.O=S(=O)(CCNCc1ccc(-c2ccc3ncnc(Nc4ccc(OCc5cccc(F)c5)c(Cl)c4)c3c2)o1)CC(F)(F)F | Non-toxic | Non-toxic | Non-toxic | Non-toxic | 26.4 nM | 51.3 nM | 8.6 nM | 21.1 nM | 46.9% | Non-toxic | Non-toxic | 16.7 µg/mL | 45.2% | –
4 | CN1CCN(Cc2ccc(-c3ccc4ncnc(Nc5ccc(OCc6cccc(F)c6)c(Cl)c5)c4c3)o2)CC1 | – | – | – | – | – | – | 23.7 nM | 12.5 nM | – | – | – | – | – | –
5 | CSCCNCc1ccc(-c2ccc3ncnc(Nc4ccc(OCc5cccc(F)c5)c(Cl)c4)c3c2)o1.Cc1ccc(S(=O)(=O)O)cc1 | Non-toxic | Non-toxic | Non-toxic | Non-toxic | 35.1 nM | 47.3 nM | 18.3 nM | 25.1 nM | 84.7% | Non-toxic | Non-toxic | 3 µg/mL | 74.6% | beta t1/2 [22]: 4.18 h; half-life [23]: 4.43 h; MRT [24]: 8.34 h; MRT [25]: 8.19 h; AUC [26]: 2058 ng·h/mL; AUC(0-inf) [27]: 8130 ng·h/mL; AUCt [28]: 1994 ng·h/mL; AUC(0-t) [29]: 7890 ng·h/mL; Cmax [30]: 242 ng/mL; Cmax [31]: 854 ng/mL; Tmax [32]: 3 h; Tmax [33]: 3 h
6 | NS(=O)(=O)CCNCc1ccc(-c2ccc3ncnc(Nc4ccc(OCc5cccc(F)c5)c(Cl)c4)c3c2)o1 | – | – | – | – | – | – | 3.9 nM | – | – | – | – | – | – | –
